Measurements reported in ChEMBL document CHEMBL2311413, “N-cinnamoylated chloroquine analogues as dual-stage antimalarial leads” (J Med Chem, 2013).
Activity calls are given as the source filed them. The rule behind the calls is not given here.

Legend:
[1] = Inhibition of beta-hematin formation at 0.1 to 1 mM after 48 hrs relative to control; type: functional
Summary of the method: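 Compounds in DMSO, 0.1−1 mM, added in triplicate to hemin chloride in DMSO (5.2 mg/mL). Formation started with 0.2 M acetate buffer pH 4.4, then 37 °C for 48 h. After centrifugation, pellet washed four times with DMSO and dissolved in 0.2 M NaOH, diluted 1:6 in 0.1 M NaOH, absorbance at 405 nm. Water and DMSO as negative controls.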

Plasmodium falciparum [2] = experiment: Antiplasmodial activity against CQ-resistant Plasmodium falciparum 3D7 blood stage form after 48 hrs by FACSort cytometry; type: functional, organism-based; details: 3D7, 48 h
Plasmodium falciparum [3] = experiment: Antiplasmodial activity against CQ-resistant Plasmodium falciparum W2 blood stage form after 48 hrs by FACSort cytometry; type: functional, organism-based; details: W2, 48 h
Plasmodium berghei [4] = experiment: Antiplasmodial activity against Plasmodium berghei liver stage form transfected in human Huh-7 cells assessed as cell viability after 48 hrs by luciferase reporter gene assay; type: functional, organism-based; details: Huh-7, 48 h
Huh-7 = experiment: Cytotoxicity against human HuH7 cells assessed as cell viability by AlamarBlue assay; type: cell-based
Summary of the method: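 Huh-7 human hepatoma cells grown in RPMI 1640 with 10% FCS, nonessential amino acids, glutamine and 10 mM HEPES pH 7, 37 °C, 5% CO2; 1.2 × 10^4 cells/well seeded the day before. Compound added ~1 h before P. berghei sporozoite infection and renewed at 24 h. Viability read by AlamarBlue per manufacturer's protocol at 48 h post-infection.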

Plasmodium berghei [5] = experiment: Antimalarial activity against Plasmodium berghei infected in Swiss Webster mouse assessed as increase in survival time at 30 mg/kg, ip bid administered for 4 days by Giemsa staining method relative to untreated control; type: functional
Summary of the method: (§1)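 Female Swiss Webster mice (n = 5) infected ip with 10^6 P. berghei-infected erythrocytes. Dosing began 2 h later by ip injection twice daily for 4 days; chloroquine control at 3, 10, 30 mg/kg ip twice daily. Mice checked daily for toxicity and parasitemia (Giemsa-stained blood smears). Survival after treatment start compared with untreated controls.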

Mus musculus [6] = experiment: Toxicity in Plasmodium berghei infected Swiss Webster mouse at 10 to 100 mg/kg, ip bid administered for 4 days by Giemsa staining method; type: organism-based; design: dose 10-100 mg/kg, route intraperitoneal; details: in vivo, 96 h
Summary of the method: (§2)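 Female Swiss Webster mice (n = 5) infected ip with 10^6 P. berghei-infected erythrocytes. Treatment began 2 h later: ip 10, 30 or 100 mg/kg twice daily for 4 days. Chloroquine control at 3, 10 and 30 mg/kg ip twice daily. Daily checks for toxicity and for parasitemia on Giemsa-stained blood smears; survival followed over time.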

Plasmodium berghei [7] = experiment: Antimalarial activity against Plasmodium berghei infected in Swiss Webster mouse assessed as increase in survival time at 10 mg/kg, ip bid administered for 4 days by Giemsa staining method relative to untreated control; type: functional; summary of the method: as §1
Plasmodium berghei [8] = experiment: Antimalarial activity against Plasmodium berghei infected in Swiss Webster mouse assessed as increase in survival time at 100 mg/kg, ip bid administered for 4 days by Giemsa staining method relative to untreated control; type: functional; details: route intraperitoneal; summary of the method: as §1
Mus musculus [9] = experiment: Toxicity in Plasmodium berghei infected Swiss Webster mouse at 100 mg/kg, ip bid administered for 4 days by Giemsa staining method; type: organism-based; design: dose 100 mg/kg, route intraperitoneal; details: in vivo, 96 h; summary of the method: as §2

Structure (SMILES) | inhibition [1] | IC50 (Plasmodium falciparum [2]) | IC50 (Plasmodium falciparum [3]) | IC50 (Plasmodium berghei [4]) | also measured
O=C(/C=C/c1ccc(F)cc1)NCCCCNc1ccnc2cc(Cl)ccc12 | 50% | 39.9 nM | 19.7 nM | 1420 nM | 
C[C@@H]1CC[C@H]2[C@@H](C)C(=O)O[C@@H]3O[C@@]4(C)CC[C@@H]1[C@]32OO4 [ARTEMISININ] | < 50% | 23.5 nM | 9.5 nM |  | 
COc1ccc(/C=C/C(=O)OCCCCNc2ccnc3cc(Cl)ccc23)cc1 | 50% |  | 122 nM | 6470 nM | 
O=C(/C=C/c1ccccc1[N+](=O)[O-])NCCCNc1ccnc2cc(Cl)ccc12 | 50% | 64.2 nM | 52.1 nM |  | 
O=C(/C=C/c1ccc(F)cc1)NCCCNc1ccnc2cc(Cl)ccc12 |  | 47.7 nM | 46.7 nM |  | 
O=C(/C=C/c1ccc(Cl)cc1)NCCCCCNc1ccnc2cc(Cl)ccc12 |  |  | 25.1 nM | 1620 nM | 
Cc1ccc(/C=C/C(=O)NCCCCNc2ccnc3cc(Cl)ccc23)cc1 |  | 24.2 nM | 16.9 nM | 2360 nM | 
O=C(/C=C/c1cccc([N+](=O)[O-])c1)NCCCNc1ccnc2cc(Cl)ccc12 | 50% | 52.7 nM | 50.3 nM |  | 
CN(C)c1ccc(/C=C/C(=O)NCCCCNc2ccnc3cc(Cl)ccc23)cc1 | 50% |  | 25.8 nM |  | 
COc1ccc(/C=C/C(=O)NCCCCNc2ccnc3cc(Cl)ccc23)cc1OC |  |  | 111 nM | 4050 nM | Activity (Huh-7): Non-toxic
O=C(/C=C/c1ccccc1)NCCCCNc1ccnc2cc(Cl)ccc12 |  | 62.9 nM | 46.6 nM | 1060 nM | 
COc1ccc(/C=C/C(=O)NCCCC(C)Nc2cc(OC)cc3cccnc23)cc1 (stereo not drawn) |  |  | > 10000 nM | 2350 nM | 
O=C(/C=C/c1ccc([N+](=O)[O-])cc1)NCCCNc1ccnc2cc(Cl)ccc12 | 50% | 52.5 nM | 23.7 nM |  | 
COc1ccc(/C=C/C(=O)NCCCCNc2ccnc3cc(Cl)ccc23)cc1 | 50% | 30.6 nM | 20 nM | 2860 nM | Activity (Plasmodium berghei [5]): inactive; Activity (Mus musculus [6]): Non-toxic; Activity (Huh-7): Non-toxic; Activity (Plasmodium berghei [7]): inactive; Survival (Plasmodium berghei [8]): 2 days
CCN(CC)CCCC(C)Nc1ccnc2cc(Cl)ccc12 (stereo not drawn) [CHLOROQUINE] | > 75% |  |  | 15900 nM | 
O=C(/C=C/c1ccccc1)NCCCNc1ccnc2cc(Cl)ccc12 |  | 141 nM | 74.8 nM |  | 
CC(C)c1ccc(/C=C/C(=O)NCCCNc2ccnc3cc(Cl)ccc23)cc1 |  | 50.3 nM | 38 nM |  | 
COc1cc(NC(C)CCCN)c2ncccc2c1 (stereo not drawn) [PRIMAQUINE] |  |  |  | 7500 nM | 
Nc1ccc(/C=C/C(=O)NCCCNc2ccnc3cc(Cl)ccc23)cc1 |  | 135 nM | 79.8 nM |  | 

Structure (SMILES) | inhibition [1] | IC50 (Plasmodium falciparum [2]) | IC50 (Plasmodium falciparum [3]) | IC50 (Plasmodium berghei [4]) | also measured
O=C(/C=C/c1ccc(Cl)cc1)NCCCCNc1ccnc2cc(Cl)ccc12 | 50% | 26.2 nM | 11.6 nM | 1440 nM | Survival (Plasmodium berghei [5]; route intraperitoneal): 2 days; Activity (Mus musculus [9]): Toxic; Survival (Plasmodium berghei [7]; route intraperitoneal): 2 days
O=C(/C=C/c1ccccc1[N+](=O)[O-])NCCCCNc1ccnc2cc(Cl)ccc12 | 50% | 56.9 nM | 38.3 nM | 1090 nM | 
COc1ccc(/C=C/C(=O)NCCCNc2ccnc3cc(Cl)ccc23)cc1 |  | 49.5 nM | 55.1 nM | 4020 nM | 
O=C(/C=C/c1cccc([N+](=O)[O-])c1)NCCCCNc1ccnc2cc(Cl)ccc12 |  | 42.1 nM | 26.2 nM |  | 
O=C(/C=C/c1ccc(Br)cc1)NCCCNc1ccnc2cc(Cl)ccc12 |  | 50 nM | 38.2 nM |  | 
O=C(/C=C/c1ccc([N+](=O)[O-])cc1)NCCCCNc1ccnc2cc(Cl)ccc12 | > 75% | 48.9 nM | 23.5 nM |  | 
COc1ccc(/C=C/C(=O)NCCCCNc2ccncc2)cc1 |  |  | > 10000 nM | > 10000 nM | 
O=C(/C=C/c1ccc(Br)cc1)NCCCCNc1ccnc2cc(Cl)ccc12 | > 75% | 28.8 nM | 18.2 nM | 2280 nM | 
CC(C)c1ccc(/C=C/C(=O)NCCCCNc2ccnc3cc(Cl)ccc23)cc1 | 50% | 15.6 nM | 11 nM | 2500 nM | Activity (Plasmodium berghei [5]): inactive; Activity (Mus musculus [9]): Toxic; Activity (Plasmodium berghei [7]): inactive
O=C(/C=C/c1cccc(F)c1)NCCCCNc1ccnc2cc(Cl)ccc12 | 50% | 50.9 nM | 34.1 nM | 1130 nM | 
CC(C)c1ccc(/C=C/C(=O)NCCCCNc2ccnc3ccccc23)cc1 |  |  | 115 nM |  | 
O=C(/C=C/c1cccc(F)c1)NCCCNc1ccnc2cc(Cl)ccc12 |  | 138 nM | 73.3 nM |  | 
O=C(/C=C/c1ccc(Cl)cc1)NCCCNc1ccnc2cc(Cl)ccc12 | 50% | 46.5 nM | 41.6 nM |  | 
Nc1ccc(/C=C/C(=O)NCCCCNc2ccnc3cc(Cl)ccc23)cc1 |  | 78.1 nM | 58.8 nM |  | 
CC(C)c1ccc(/C=C/C(=O)NCCCCCNc2ccnc3cc(Cl)ccc23)cc1 | 50% |  | 31.5 nM |  | 
COc1ccc(/C=C/C(=O)NCCCCCNc2ccnc3cc(Cl)ccc23)cc1 |  |  | 50.3 nM | 2270 nM | 
Cc1ccc(/C=C/C(=O)NCCCNc2ccnc3cc(Cl)ccc23)cc1 |  | 55.9 nM | 47.4 nM |  | 
CC(C)c1ccc(/C=C/C(=O)NCCCCN2CCOCC2)cc1 |  |  | > 10000 nM | > 10000 nM | 
